The RNAGym collection of RNA variant scans (doi:10.1126/science.aae0568)
Fewer inactive variants are shown than the library holds.

B1: tRNA (parent)
chain: GUUCCGUUGGCGUAAUGGUAACGCGUCUCCCUCCUAAGGAGAAGACUGCGGGUUCGAGUCCCGUACGGAACG

Variants of: B1
Experiment: yeast fitness relative to wild type (ratio to wild type); higher = fitter; tRNA-Arg(CCU), competitive growth, 37 C, YPD
How it was run: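 Variants of the tRNA-Arg(CCU) gene, chemically synthesised with a 3% per-site mutation rate at 69 sites, were placed at the native genomic locus in Saccharomyces cerevisiae. The pooled strains were competed in YPD at 37°C for 24 hours in six parallel replicates. Gene amplicons from the start population and from each end population were read by 100-nucleotide paired-end sequencing. Darwinian fitness relative to wild type came from changes in genotype frequencies; genotypes needed ≥ 100 starting reads, and estimates < 0.5 were set to 0.5.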

Variant	yeast fitness
U26C C49A G67A	≤ 0.5
U26G G48A C61U	0.94
U26A G52C	0.645
C27A A37C C62G	≤ 0.5
U26A C33A A45C A65U G67C	≤ 0.5
U26C U35A C62U	0.523
U26C A43U G63A	0.658
U26G C27U	0.801
U26A A37C C49U G56A	≤ 0.5
U26G C29U A65U	≤ 0.5
G25C G48A	0.951
U26A G39A G41C	≤ 0.5
U26C U64A	0.699
C27A A36G	0.761
U26G C27G A57C C66U A69U	≤ 0.5
U26A C60A	0.787
C27A C31U A36U A45C	≤ 0.5
C27A A36G G68A	≤ 0.5
U26C C49G	0.842
G25C U26A U35C	≤ 0.5
U26G C55G U59A U64G	≤ 0.5
G25C G63A	0.955
G25C G44C C49U	0.505
C27A A36G C61U	≤ 0.5

Variant	yeast fitness
U26A A42G G48C C62G	≤ 0.5
U26C C61G	0.591
U26C A37U	0.702
G25C G58C A65U	0.928
U26C G56C A57C A70U	≤ 0.5
C27A C31A G52A G58C C62A	≤ 0.5
C27A A57G G63A	0.551
U26C A42U A69C	0.669
U26C C33G A42U	≤ 0.5
U26A G48C	0.78
U26G C27G C33U G39C U47C C49U	≤ 0.5
C27A C30G G41C C61G C62U C66U A69U	≤ 0.5
U26C A45C	0.857
U26A C34G C49A U53C A69U	≤ 0.5
C27A C29G C49G G51C U54C	≤ 0.5
C27A C31G A42C C61G	≤ 0.5
U26G A69C	0.948
U26C G68U	0.821
U26C G68A	0.863
U26G U35C G63A A70G	≤ 0.5
U26A C30A C34A A45C	≤ 0.5
U26A G41C A65G G67A	≤ 0.5
U26C A43U A70U	0.707
U26C C27G C33G A37U G41A A57G C62G	≤ 0.5

Variant	yeast fitness
G25U A36U C61U	≤ 0.5
U26G G56A	0.919
C27A C30G A42C C61G	1.01
U26C U35C U64G A65G C66G	≤ 0.5
U26C A57U	0.793
U26C A57G	0.984
U26C A37U U47C U54A	≤ 0.5
U26A C33A A45C	0.55
U26C C27G C34G G67A	≤ 0.5
G25C G44A	0.97
U26G U53A C55U C61A	≤ 0.5
G25C U32G G38A C61U	≤ 0.5
U26C G56C	0.697
U26C U35C A37G	0.528
U26C U35C A37U	≤ 0.5
U26C C30G G41A C60G C62U G68A	≤ 0.5
U26A C29U C33U C62G	1.09
U26C U32C A37G C66U A69C	≤ 0.5
U26G G50C C66U	≤ 0.5
U26C C31A C66G	≤ 0.5
G25C G67A	1.01
U26C C31A A42U	0.9
U26G C34G A37C C66A	≤ 0.5
U26A A40G G58C G67U	0.556

Variant	yeast fitness
U26C C31U A43G	1.12
U26C U47A	0.721
U26A A42C	0.97
U26A A42G	0.891
C27A A65G C66U	0.772
C27A C31G C60G	0.537
U26G A45U G50A	0.535
U26C U28A A65U	0.524
U26A A40G	0.657
C27A	0.997
U26C A36G A45G	≤ 0.5
C27A A36G C61G C66U A69U	≤ 0.5
C27A A40G A69U	0.582
C27A A42G G44C C66U	≤ 0.5
G25C G51A A65G	0.742
C27A A36G A43G C55U C60U	≤ 0.5
U26G C31U C55U	0.564
G25C G48A G68A	0.564
U26A A57C C61G G67A A69U	≤ 0.5
U26G A40G	0.778
U26C G56C A65G	≤ 0.5
C27A A42U	0.702
U26A C34G A43U C49A	≤ 0.5
G25C U26A C61A	≤ 0.5

Variant	yeast fitness
U26A U53A A65G	≤ 0.5
U26C U28A	0.727
U26C U28C	0.81
G25C G50A	1
U26A A42C C49U C60G U64C C66A	≤ 0.5
U26C U32C	0.874
U26A C33A C34G	0.644
U26G U53A G56C G63A	≤ 0.5
U26G C27G U47A U54C C62U	≤ 0.5
U26G A42U	0.795
U26A G44C A57C A69U	0.653
U26C U32C C33G A42C C49G G58C C62G	≤ 0.5
U26A C31G G63C	≤ 0.5
U26A A45U	1.03
U26C C29A A36C	≤ 0.5
U26C C55U	0.617
C27A C29G	0.702
U26C A36C	0.559
U26A A57C	0.64
U26C C30U C61A	0.571
U26A C27A U28A C34U G68A A69C	0.534
U26A C31U A65C	0.691
U26G A45G C46U U53G	0.599
U26A C61G A70U	0.764

Variant	yeast fitness
U26C A37U A45U G63A	≤ 0.5
C27A A45U C49U G67C	≤ 0.5
U26C C30U U47A	0.749
U26A C27U C29A A65G G68C	≤ 0.5
U26G G68C	0.596
U26G G68A	0.824
U26A A37G U64A	≤ 0.5
U26A C55A G68C	≤ 0.5
U26G G51C G58C	0.54
C27A A42C G68C	≤ 0.5
U26G C46A A65G	0.682
U26C C30A C49U	0.533
G25U U32C A36U G56C A65C	≤ 0.5
U26A C30A A37C A43U G51C	0.595
C27A A36G A57G	≤ 0.5
U26A G51A	0.769
U26G A42C U47C	0.816
U26C A37G G67C	0.614
U26C U32C U47A	≤ 0.5
U26C U54C	0.887
U26A G63C A69U	0.527
G25C U28C A70C	0.563
U26G C62G	0.755
U26G C62U	0.842

Variant	yeast fitness
U26G G51A A65G	0.599
U26G C29G A45C	≤ 0.5
U26G A42G A43C C46G	0.677
U26C G58A	1
G25U C29G A42C	≤ 0.5
C27A A40C A45U A57U	≤ 0.5
U26A C31U G48A A65G	0.683
U26A C31U G48A	0.998
U26G A45G C46U U53G G63A C66U A69U	≤ 0.5
U26A U54A G58A	≤ 0.5
U26G C27G A57C	0.558
U26A C30G A37C A69C	≤ 0.5
U26A G58C A65G	0.611
U26A C27A U28A C34U	≤ 0.5
U26C C27G A69C	≤ 0.5
U26C A70G	0.915
C27A C30A A45C G56C C60U G68U	≤ 0.5
U26C A36C C62A	≤ 0.5
G25U C30A C46A	0.581
U26G G52A G68U	≤ 0.5
U26C C46A U47G G50A A69C	≤ 0.5
U26A A43G A69C	0.649
U26C C29U C61U	≤ 0.5
